Test results: ChEMBL document CHEMBL4007421, “Discovery and Preclinical Characterization of 3-((4-(4-Chlorophenyl)-7-fluoroquinoline-3-yl)sulfonyl)benzonitrile, a Novel Non-acetylenic Metabotropic Glutamate Receptor 5 (mGluR5) Negative Allosteric Modulator for Psychiatric Indications” (J Med Chem, 2017)

Columns and labels:
[1] = test system: Liver; experiment: Intrinsic clearance in human liver microsomes at 2.5 uM assessed per gram of liver; assay type: ADME, microsome
[2] = test system: Liver; experiment: Intrinsic clearance in rat liver microsomes at 2.5 uM assessed per gram of liver; assay type: ADME, microsome
[3] = test system: Rattus norvegicus; experiment: Anxiolytic activity in ip dosed Wistar rat assessed as increase in water drinking time during punished period administered as suspension by Vogel punished drinking conflict test; assay type: functional; conditions: read-out: MED
In short: (§1)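 Vogel punished-drinking test in rats, single i.p. or p.o. dose as suspension in 5% Tween 80; plasma sampled ~45 min after i.p. or ~75 min after p.o. dosing.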

[4] = test system: Plasma; experiment: Plasma concentration in Wistar rat at 30 mg/kg, ip administered as single dose; assay type: ADME, organism-based; conditions: in vivo
In short: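 Rats dosed i.p. at 30 mg/kg. Plasma level was taken about 45 min after dosing, at the end of the Vogel session.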

[5] = target: Metabotropic glutamate receptor 5 (Homo sapiens, UniProt P41594); experiment: Negative allosteric modulation of human mGluR5a expressed in CHO cells assessed as reduction in DHPG-induced cytosolic Ca2+ influx after 10 to 20 mins by fluo-4/AM-dye based fluorometric analysis; assay type: functional, cell-based
Chain of Metabotropic glutamate receptor 5 (Homo sapiens, UniProt P41594) (P41594 whole entry): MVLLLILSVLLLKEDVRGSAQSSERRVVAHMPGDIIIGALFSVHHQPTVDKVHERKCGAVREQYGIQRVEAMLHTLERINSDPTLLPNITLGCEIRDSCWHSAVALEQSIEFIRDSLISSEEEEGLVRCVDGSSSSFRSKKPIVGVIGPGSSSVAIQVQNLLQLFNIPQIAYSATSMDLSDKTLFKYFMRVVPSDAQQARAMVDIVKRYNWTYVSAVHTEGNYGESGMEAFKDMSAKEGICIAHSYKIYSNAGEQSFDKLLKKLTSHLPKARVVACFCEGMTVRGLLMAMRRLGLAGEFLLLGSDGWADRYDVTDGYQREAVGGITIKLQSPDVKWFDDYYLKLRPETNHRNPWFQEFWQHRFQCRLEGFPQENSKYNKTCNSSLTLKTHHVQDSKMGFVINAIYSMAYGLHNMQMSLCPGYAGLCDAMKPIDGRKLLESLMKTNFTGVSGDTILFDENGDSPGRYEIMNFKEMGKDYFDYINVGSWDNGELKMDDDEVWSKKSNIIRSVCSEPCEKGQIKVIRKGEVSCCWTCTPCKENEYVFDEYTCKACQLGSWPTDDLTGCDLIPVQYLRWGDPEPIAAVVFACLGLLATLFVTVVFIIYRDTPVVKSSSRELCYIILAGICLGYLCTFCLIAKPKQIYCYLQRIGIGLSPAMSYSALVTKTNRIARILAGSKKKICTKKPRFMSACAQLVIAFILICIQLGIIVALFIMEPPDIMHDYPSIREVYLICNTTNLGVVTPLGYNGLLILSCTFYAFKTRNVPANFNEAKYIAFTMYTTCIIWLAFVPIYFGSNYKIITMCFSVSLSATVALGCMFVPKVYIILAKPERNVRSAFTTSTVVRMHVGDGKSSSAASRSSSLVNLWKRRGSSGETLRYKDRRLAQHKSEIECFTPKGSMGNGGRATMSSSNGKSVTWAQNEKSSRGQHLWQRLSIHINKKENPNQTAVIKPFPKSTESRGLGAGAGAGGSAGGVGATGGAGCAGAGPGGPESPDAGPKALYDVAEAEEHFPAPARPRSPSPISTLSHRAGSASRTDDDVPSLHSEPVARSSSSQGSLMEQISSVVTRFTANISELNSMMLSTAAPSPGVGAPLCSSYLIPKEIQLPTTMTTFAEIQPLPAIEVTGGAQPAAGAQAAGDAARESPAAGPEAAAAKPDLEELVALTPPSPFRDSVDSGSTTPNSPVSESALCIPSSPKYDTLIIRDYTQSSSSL

[6] = target: Metabotropic glutamate receptor 5 (Rattus norvegicus, UniProt P31424); experiment: Displacement of [3H]M-MPEP from mGluR5 in Sprague-Dawley rat cerebrocortical membranes after 60 mins
Chain of Metabotropic glutamate receptor 5 (Rattus norvegicus, UniProt P31424) (P31424 whole entry): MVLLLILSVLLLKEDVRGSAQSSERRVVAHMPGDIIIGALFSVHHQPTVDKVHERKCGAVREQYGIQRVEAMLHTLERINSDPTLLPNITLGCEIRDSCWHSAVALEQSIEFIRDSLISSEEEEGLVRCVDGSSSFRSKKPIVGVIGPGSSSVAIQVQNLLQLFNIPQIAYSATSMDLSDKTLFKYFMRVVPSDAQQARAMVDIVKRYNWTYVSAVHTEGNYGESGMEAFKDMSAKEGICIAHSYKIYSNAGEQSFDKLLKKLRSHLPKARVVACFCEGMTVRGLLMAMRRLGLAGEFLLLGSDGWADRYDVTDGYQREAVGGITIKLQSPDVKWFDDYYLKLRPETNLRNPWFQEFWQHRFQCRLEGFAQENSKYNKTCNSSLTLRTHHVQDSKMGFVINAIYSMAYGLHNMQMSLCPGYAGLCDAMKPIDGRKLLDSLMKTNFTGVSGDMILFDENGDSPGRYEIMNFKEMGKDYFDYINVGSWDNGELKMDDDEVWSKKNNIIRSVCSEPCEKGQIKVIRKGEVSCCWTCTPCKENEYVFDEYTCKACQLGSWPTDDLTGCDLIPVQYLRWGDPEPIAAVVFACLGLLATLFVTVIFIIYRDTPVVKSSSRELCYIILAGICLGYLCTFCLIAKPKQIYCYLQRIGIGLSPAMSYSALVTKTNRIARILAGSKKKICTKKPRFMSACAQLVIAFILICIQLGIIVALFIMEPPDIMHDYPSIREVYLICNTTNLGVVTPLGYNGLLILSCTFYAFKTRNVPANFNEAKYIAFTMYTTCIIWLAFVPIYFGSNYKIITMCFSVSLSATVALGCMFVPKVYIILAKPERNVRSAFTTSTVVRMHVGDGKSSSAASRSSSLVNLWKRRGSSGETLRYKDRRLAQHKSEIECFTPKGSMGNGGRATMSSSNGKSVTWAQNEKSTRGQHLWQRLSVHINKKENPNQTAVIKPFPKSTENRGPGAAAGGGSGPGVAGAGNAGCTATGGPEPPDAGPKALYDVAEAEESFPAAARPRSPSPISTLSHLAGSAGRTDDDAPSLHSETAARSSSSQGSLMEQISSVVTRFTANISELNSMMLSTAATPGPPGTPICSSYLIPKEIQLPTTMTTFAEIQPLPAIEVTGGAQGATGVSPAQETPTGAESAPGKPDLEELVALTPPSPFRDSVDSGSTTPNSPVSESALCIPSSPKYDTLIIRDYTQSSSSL

[7] = test system: Rattus norvegicus; experiment: Anxiolytic activity in po dosed Wistar rat assessed as increase in water drinking time during punished period administered as suspension by Vogel punished drinking conflict test; assay type: functional; conditions: read-out: MED; in short: as §1
[8] = target: Metabotropic glutamate receptor 5 (Rattus norvegicus) (UniProt P31424); experiment: Displacement of [3H]M-MPEP from rat mGluR5 expressed in rat cerebrocortical membrane at 1 uM after 60 mins relative to control; assay type: cell membranes
Chain of Metabotropic glutamate receptor 5 (Rattus norvegicus) (P31424 21-1203 limits assumed): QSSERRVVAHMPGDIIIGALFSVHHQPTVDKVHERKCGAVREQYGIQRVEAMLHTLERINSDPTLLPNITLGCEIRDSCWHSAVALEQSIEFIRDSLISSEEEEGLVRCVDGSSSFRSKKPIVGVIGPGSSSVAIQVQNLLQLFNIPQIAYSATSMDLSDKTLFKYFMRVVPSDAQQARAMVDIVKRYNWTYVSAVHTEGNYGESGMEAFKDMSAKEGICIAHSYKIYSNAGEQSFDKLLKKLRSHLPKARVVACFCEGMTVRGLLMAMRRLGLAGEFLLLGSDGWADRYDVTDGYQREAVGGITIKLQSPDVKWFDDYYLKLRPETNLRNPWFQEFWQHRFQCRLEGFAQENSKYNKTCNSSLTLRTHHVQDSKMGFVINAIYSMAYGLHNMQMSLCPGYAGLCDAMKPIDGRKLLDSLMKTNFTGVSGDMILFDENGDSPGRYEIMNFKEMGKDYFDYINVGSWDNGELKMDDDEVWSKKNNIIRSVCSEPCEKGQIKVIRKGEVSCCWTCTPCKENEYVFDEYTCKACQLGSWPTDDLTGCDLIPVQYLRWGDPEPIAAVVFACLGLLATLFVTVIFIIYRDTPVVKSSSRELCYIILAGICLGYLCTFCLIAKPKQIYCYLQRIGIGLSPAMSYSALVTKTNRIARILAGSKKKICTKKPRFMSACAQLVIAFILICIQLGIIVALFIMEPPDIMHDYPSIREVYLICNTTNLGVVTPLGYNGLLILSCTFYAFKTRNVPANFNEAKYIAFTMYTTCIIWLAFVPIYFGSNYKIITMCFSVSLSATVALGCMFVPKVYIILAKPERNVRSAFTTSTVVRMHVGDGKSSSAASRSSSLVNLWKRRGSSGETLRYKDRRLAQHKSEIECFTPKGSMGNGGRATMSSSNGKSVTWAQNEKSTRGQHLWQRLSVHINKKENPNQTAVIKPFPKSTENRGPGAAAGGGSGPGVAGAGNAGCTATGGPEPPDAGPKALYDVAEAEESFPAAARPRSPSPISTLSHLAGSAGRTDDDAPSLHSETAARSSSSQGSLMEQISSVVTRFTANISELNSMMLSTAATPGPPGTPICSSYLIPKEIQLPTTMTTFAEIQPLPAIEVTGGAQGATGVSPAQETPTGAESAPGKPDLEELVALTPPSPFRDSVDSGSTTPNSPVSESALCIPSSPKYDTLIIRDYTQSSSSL

[9] = Plasma concentration in ip dosed Wistar rat at anxiolytic MED administered as suspension after 45 mins during Vogel punished drinking conflict test; assay type: ADME, organism-based
In short: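 Vehicle was a suspension containing 5% Tween 80, given i.p. at the Vogel minimum effective dose. Plasma was sampled about 45 min after dosing, right after the Vogel punished drinking test.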

[10] = test system: Rattus norvegicus; experiment: Therapeutic index, ratio of MED for effect on spatial learning performance in po dosed Wistar rat by Morris water maze test to MED for anxiolytic activity in Wistar rat by Vogel punished drinking conflict test
In short: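 Index is the Morris water maze minimum effective dose (oral, given 1 h before the first daily trial, 4 days of 3 trials) divided by the Vogel punished drinking minimum effective dose.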

[11] = test system: Rattus norvegicus; experiment: Effect on spatial learning performance in po dosed Wistar rat measured as escape latency dosed 1 hr prior to first daily trial by Morris water maze test; assay type: ADME, organism-based; conditions: in vivo
In short: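 Morris water maze with male Harlan-Wistar rats (190–220 g): three trials a day for 4 days, hidden 10 cm platform, video tracking; 30 mg/kg p.o. in Type IV lipid formulation 1 h before first daily trial; plasma taken after last Day 4 trial; 7–17 rats/group.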

[12] = test system: Rattus norvegicus; experiment: Therapeutic index, ratio of plasma concentration causing effect on spatial learning performance in po dosed Wistar rat by Morris water maze test to plasma concentration causing anxiolytic activity in Wistar rat by Vogel punished drinking conflict test
In short: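 Index is the plasma level in rats at 30 mg/kg p.o. in the Morris water maze (sampled after the last trial on Day 4) divided by the plasma level at the Vogel minimum effective dose. Vogel plasma was sampled right after the test.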

[13] = test system: Plasma; experiment: Plasma concentration in Wistar rat at 30 mg/kg, po administered as single dose; assay type: ADME, organism-based; conditions: in vivo
[14] = Plasma concentration in ip dosed Wistar rat at anxiolytic MED administered as suspension after 75 mins during Vogel punished drinking conflict test; assay type: ADME, organism-based
[15] = test system: Rattus norvegicus; experiment: Anxiolytic activity in po dosed Wistar rat assessed as reduction in ultrasonic vocalization; assay type: functional
[16] = test system: Rattus norvegicus; experiment: Toxicity in po dosed Harlan-Wistar rat assessed as decrease in spontaneous locomotor activity photocell-based activity monitor test; assay type: organism-based; conditions: in vivo
In short: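 Male Wistar rats were given 0, 10, 30 or 50 mg/kg p.o. Spontaneous locomotor activity (ambulatory movement) was recorded in a photocell-based activity monitor.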

[17] = test system: Rattus norvegicus; experiment: Anxiolytic activity in po dosed Wistar rat assessed as reduction in freezing behavior by contextual fearing test; assay type: functional; conditions: read-out: MED

| Compound | CLint [1] [mL/min/g] | CLint [2] [mL/min/g] | minimal effective dose [3] [mg/kg] | IC50 [5] [nM] | Ki [6] [nM] | inhibition [8] [%] | concentration at 0.75 h [9] [nM] | further results |
| --- | --- | --- | --- | --- | --- | --- | --- | --- |
| O=S(=O)(c1cc(F)cc(F)c1)c1cnc2cc(F)ccc2c1-c1ccc(F)cc1 | 0.01 | 0.93 | > 30 | 25 | 18 |  |  | concentration [4]: 206 nM; minimal effective dose [7]: > 10 mg/kg |
| O=S(=O)(c1cc(F)cc(F)c1)c1cnc2cc(F)ccc2c1-c1cccc(F)c1 | 0.06 | 1.8 | > 30 | 74 | 32.6 |  |  | concentration [4]: 63 nM |
| Cc1cccc(C#Cc2ccccc2)n1 | 1.61 | 0.19 | 3 |  |  |  |  | minimal effective dose [7]: 3 mg/kg |
| O=S(=O)(c1ccc(F)cc1)c1cnc2cc(Cl)ccc2c1-c1ccc(Cl)cc1 | 0.21 | 0.01 |  |  | 110 | 92.8 |  |  |
| O=S(=O)(c1ccc(F)c(F)c1)c1cnc2cc(F)ccc2c1-c1ccc(F)cc1 | 0.44 | 0.67 | > 30 | 43 | 19.1 |  |  | concentration [4]: 247 nM |
| N#Cc1ccc2ncc(S(=O)(=O)c3ccc(F)cc3)c(-c3ccc(Cl)cc3)c2c1 | 0.01 | 0.04 |  |  |  | 39.7 |  |  |
| O=S(=O)(c1ccc(F)c(Cl)c1)c1cnc2cc(F)ccc2c1-c1ccc(Cl)cc1 | 0.39 | 0.45 | 30 | 27 | 8.3 |  | 373 | TI [10]: 10; Activity [11]: Toxic; TI [12]: 3.9; concentration [13]: 866 nM; minimal effective dose [7]: 3 to 10 mg/kg |
| O=S(=O)(c1cc(Cl)cc(Cl)c1)c1cnc2c(F)cccc2c1-c1ccc(F)cc1 | 1.01 | 1.06 | 30 | 25 | 6.8 |  | 119 |  |
| N#Cc1ccc2c(-c3ccc(Cl)cc3)c(S(=O)(=O)c3ccc(F)cc3)cnc2c1 | 0.01 | 0.01 |  |  |  | 8.7 |  |  |
| O=S(=O)(c1cc(Cl)cc(Cl)c1)c1cnc2cc(F)ccc2c1-c1ccc(F)cc1 | 0.18 | 1.15 | > 30 | 25 |  |  |  | concentration at 1.25 h [14]: 165 nM |
| O=S(=O)(c1ccc(F)c(F)c1)c1cnc2cc(F)ccc2c1-c1ccc(Cl)cc1 | 0.01 | 1.41 | 10 | 22 | 17.1 |  |  | minimal effective dose [7]: 10 mg/kg |
| O=S(=O)(c1ccc(F)c(F)c1)c1cnc2c(F)cccc2c1-c1ccc(Cl)cc1 | 0.28 | 0.2 | 3 | 13 |  |  | 59.7 | concentration [13]: 196 nM; minimal effective dose [7]: > 30 mg/kg |
| N#Cc1cccc(S(=O)(=O)c2cnc3cc(F)ccc3c2-c2ccc(F)cc2)c1 | 0.39 | 0.7 | 10 | 20 | 6.5 |  | 208 | TI [10]: 10; Activity [11]: Toxic; TI [12]: <=8.4; concentration [13]: 1280 nM; minimal effective dose [7]: 3 to 10 mg/kg |
| CN1C(=O)CN=C(c2ccccc2)c2cc(Cl)ccc21 [DIAZEPAM] |  |  |  |  |  |  |  | ED50 [15]: 7.8 mg/kg; ED50 [16]: 9.7 mg/kg; minimal effective dose [7]: 2.5 mg/kg; minimal effective dose [17]: > 10 mg/kg |
| O=S(=O)(c1cc(Cl)cc(Cl)c1)c1cnc2cc(F)ccc2c1-c1cccc(F)c1 | 0.41 | 1.53 | 30 | 35 | 10.7 |  | 90.6 |  |
| O=S(=O)(c1ccc(F)cc1)c1cnc2c(F)cccc2c1-c1ccc(Cl)cc1 | 0.28 | 0.06 |  |  | 16 | 91.5 |  |  |
| O=S(=O)(c1ccc(F)cc1)c1cnc2ccc(Cl)cc2c1-c1ccc(Cl)cc1 | 0.01 | 0.2 |  |  |  | 58.3 |  |  |
| O=S(=O)(c1ccc(F)cc1)c1cnc2cc(F)ccc2c1-c1ccc(Cl)cc1 | 1.23 to 1.25 | 0.89 |  |  | 38.6 | 91.6 |  |  |
| O=S(=O)(c1cccc(F)c1)c1cnc2c(F)cccc2c1-c1ccc(F)cc1 | 0.19 | 0.2 | 30 | 69 | 31.6 |  | 1210 |  |
| O=S(=O)(c1ccc(F)cc1)c1cnc2c(F)c(Cl)ccc2c1-c1ccc(Cl)cc1 | 0.01 | 0.01 |  |  | 71.2 | 83.6 |  |  |
| O=S(=O)(c1ccc(F)cc1)c1cnc2c(F)cc(Cl)cc2c1-c1ccc(Cl)cc1 | 0.01 | 0.09 |  |  |  | 19 |  |  |
| O=S(=O)(c1cc(Cl)cc(Cl)c1)c1cnc2cc(F)ccc2c1-c1ccc(Cl)cc1 | 0.13 | 0.77 | 30 | 94 | 30.3 |  | 377 |  |
| O=S(=O)(c1ccc(F)cc1)c1cnc2cc(Cl)c(F)cc2c1-c1ccc(Cl)cc1 | 0.01 | 0.57 |  |  |  | 48 |  |  |
| O=S(=O)(c1ccc(F)cc1)c1cnc2ccc(F)cc2c1-c1ccc(Cl)cc1 | 0.12 | 0.4 |  |  | 180 | 76.3 |  |  |
| O=S(=O)(c1ccc(F)c(Cl)c1)c1cnc2cc(F)ccc2c1-c1ccc(F)cc1 | 0.69 | 0.89 | 10 | 21 | 5.2 |  | 71 | TI [10]: <=10; Activity [11]: Toxic; TI [12]: <=9.1; concentration [13]: 968 nM; minimal effective dose [7]: 3 mg/kg |
| O=S(=O)(c1ccc(F)cc1)c1cnc2cc(F)c(Cl)cc2c1-c1ccc(Cl)cc1 | 0.01 | 0.34 |  |  |  | 43.7 |  |  |
| O=S(=O)(c1cc(F)cc(F)c1)c1cnc2c(F)cccc2c1-c1ccc(F)cc1 | 0.69 | 0.63 | 30 | 12 | 13.3 |  | 151 |  |
